H69AR growth 86K – growth inhibitors of human H69AR lung tumor cells. H69AR lung tumor viability, ATP luminescence, 72 h; active compounds read low. AID 598. viability, % at 10 µM. 85,000 tested, 6% active;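 active means viability at or below 40%; inactive means viability above 40%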;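 further: multidrug resistant small cell line overexpressing MRP-1 efflux transporter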
HUVEC inhibit – inhibitors of human endothelial cell proliferation | 86,000 tested, 1.1% active | AID 648 | viability, % at 10 µM (by protocol) | HUVEC proliferation, CellTiter-Glo luminescence, 72 h; active compounds read low;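 active means viability at or below 30%; inactive means viability above 30%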
tolC growth inh – E. coli tolC mutant growth inhibition. growth inhibition, % at 10 µM (by protocol). E. coli BW25113 tolC mutant growth, OD615. 65,000 tested, 2.2% active;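 active means growth inhibition at or above a cutoff equal to the mean over every tested compound plus 3 SD, cut at about 60% in these data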;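 further: growth measured after 20 h incubation at 37 °C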
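System: E. coli ΔtolC::kan strain BW25113; Buffer or medium: LB broth supplemented with 50 µg/mL kanamycin; Compound: 10 µM final, single dose; Incubation: bacterial growth with compound for 20 h at 37 °C; Signal: A615 absorbance measurement; Evaluation: growth inhibition in percent.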
Jurkat tox 60K – reduces viability or proliferation of Jurkat cells | Jurkat E6.1 viability, ATP luminescence, 48 h | inhibition, % at 4 µM | 56,000 tested, 1.2% active;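 active means inhibition above the mean inhibition of all tested compounds plus 3 SD, cut at about 28% in these data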
Lung fibro prol – blocks proliferation of human lung fibroblasts; LL 47 human lung fibroblast viability, ATP luminescence; active compounds read low; viability, % at 10 µM; 85,000 tested, 1.1% active; AID 719;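 active means viability at or below 50% in the single dose screen; inactive means viability above 50%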;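 further: compound exposure lasted 72 h before the ATP readout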
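Test system: LL 47 human lung fibroblasts / Incubation: 72 h compound exposure at 37 °C after overnight plating / Technique: luminescent ATP detection, CellTiter-Glo / Compound dosing: 0.1% DMSO in all compound wells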
E coli WT exp – blocks growth of wild type E. coli BW25113 | OD600 absorbance | growth inhibition, % at 100 µM | 98,000 tested, 0.15% active;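 active means growth inhibition above about 50% at one test dose, limit read from the data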;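 further: growth measured after 20 h incubation at 37 °C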
Hits are given with their value; - = inactive; . = not tested or not shown. Sampled rows, rich in hits. Any-hit rate of the full collection: about 6.4%.

SMILES | H69AR growth 86K | HUVEC inhibit | tolC growth inh | Jurkat tox 60K | Lung fibro prol | E coli WT exp
Cc1ccc(NC(=O)Cn2nnc(C(=O)NCc3ccccc3)c2N)cc1C | . | . | - | . | . | -
CCc1ccc2oc(-c3cc(N)ccc3Cl)nc2c1 | - | - | - | - | - | -
COc1cc(C2c3c(oc4ccc(C)cc4c3=O)C(=O)N2c2cc(C)ccn2)cc(OC)c1OC (centres undefined) | 32.1 | - | - | - | - | .
CCOC(=O)c1sc(NC(=O)c2c(C)nn(Cc3ccccc3)c2C)cc1C | 13 | - | 71 | - | - | -
Cc1cccc(NC(=O)CSc2nc3ccccc3c3nc(CCc4c(C)n[nH]c4C)nn23)c1 | 1.1 | 2.0 | . | . | 26 | -
COc1ccc(-c2cc(C(=O)N3CCc4ccccc4C3)no2)cc1OC | - | - | 75 | - | . | -
C=CCSc1nnc(C)n1-c1ccc(Cl)cc1 | - | - | - | - | - | -
CN(C)c1ccc(NC(=O)CSc2nc(N)c(C(=O)Nc3ccc(N(C)C)cc3)s2)cc1 | - | - | . | . | - | -
Cc1ccc(-n2ncc3c(=O)[nH]c(SCC(=O)N4CCCc5ccccc54)nc32)cc1 | 32.2 | - | - | - | - | -
CCc1ccc(S(=O)(=O)NCc2cn3ccsc3n2)s1 | . | . | - | - | . | -
O=C(NC1CCCCC1)c1nc2c(nnn2Cc2ccccc2Cl)c(=O)[nH]1 | - | - | 75.8 | - | - | -
CCc1ccc2[nH]c(=O)c(CN(CCCN3CCOCC3)C(=O)Nc3cccc(Cl)c3)cc2c1 | 29.3 | 14.6 | - | - | - | -
CCCC1=Nc2cc(C(=O)NCCCOCC)ccc2Sc2ccccc21 | 33.0 | - | . | . | - | -
CCOC(=O)c1ccccc1NC(=O)c1ccc(F)cc1 | - | - | . | . | - | -
CCCCCNc1nc(N2CCCC2)c2c(c1C#N)CCN(C)C2 | 2.1 | 4.9 | - | . | 39 | -
c1ccc2c(c1)oc1c(Nc3ccc(CN4CCOCC4)cc3)ncnc12 | 3.5 | 5.4 | - | - | - | -
CC(C)(C)NCc1ccccc1OCc1cccs1 | . | . | . | . | . | -
COc1ccc(-c2nc(N)ncc2Oc2ccccc2Br)c(O)c1 | 38.2 | - | - | - | - | -
COc1cc(C(=O)Oc2cccc(C=O)c2)cc(OC)c1OC | 25 | - | . | . | - | -
CCOC(=O)N1CCC(Nc2c(-c3ccc(C)c(C)c3)c(=O)c2=O)CC1 | 33.5 | - | - | - | - | -
Cc1cc(C)c2c(=O)[nH]n(C(C)C)c2n1 | - | - | - | - | - | -
c1ccc(CC2=NCCN2)cc1 | - | - | . | . | - | -
Cc1c(NC(=O)NCc2ccccc2)c(=O)n(-c2ccccc2)n1C | - | - | - | - | - | -
O=C(Nc1ccc(OC(F)F)cc1)Nc1cccc(C(F)(F)F)c1 | 3.7 | - | . | . | 38.2 | -
O=c1/c(=C\c2cccnc2)sc2nc3ccccc3n12 | - | - | - | - | - | -
SMILES | H69AR growth 86K | HUVEC inhibit | tolC growth inh | Jurkat tox 60K | Lung fibro prol | E coli WT exp
COc1cc(C(=O)Nc2nc(OC)c(-c3ccccc3)c(OC)n2)cc(OC)c1OC | 32.1 | - | - | - | - | -
COc1ccc(Cl)cc1NC(=O)N(C)Cc1c(C)nn(C)c1C | - | - | - | - | - | -
CCOc1ccc(NC(=O)CN2CCN(C3c4ccccc4-c4ccccc43)CC2)cc1 | 32.1 | - | . | . | - | .
COc1ccc2oc(C(=O)C3CC3)c(NC(=O)CCCN3C(=O)c4ccccc4C3=O)c2c1 | 31 | - | - | - | - | .
CCOC(=O)c1cnc(-n2nc(C)cc2C)nc1NCCc1ccccc1 | 1.9 | - | 100 | - | 45 | -
COC(=O)c1ccsc1NC(=O)CN1CCN(Cc2ccc3c(c2)OCO3)CC1 | . | . | . | . | . | -
COc1ccc(OC)c(NC(=O)NC2(C(F)(F)F)Oc3ccccc3O2)c1 | 13 | - | - | . | - | -
CSCCOC(=O)C1=C(C)Nc2ccc(C)cc2S1 | 28 | - | . | . | - | -
CCCCn1c(SCC(=O)NC(C)CC)nc2ccc(N3CCOCC3)cc2c1=O (centres undefined) | . | . | . | . | . | -
Cc1ccc(/C=C/C2=Cc3c(sc(NC(=O)CSc4n[nH]c(N)n4)c3C#N)C(C)(C)C2)o1 | 29 | - | - | - | - | -
CCOC(=O)Cc1cc(=O)[nH]c(Nc2nc3ccccc3o2)n1 | - | - | - | - | - | -
O=C(Nc1ccccc1-c1nc2ccccc2[nH]1)c1ccc(S(=O)(=O)N2CCCCC2)cc1 | . | . | . | . | . | -
Cc1ccc(S(=O)(=O)/N=C(\CCl)N2CCOCC2)cc1 | 1.2 | - | . | . | - | .
COc1ccc(C2(O)CC3CCC(C2)N3c2cc(C)nc(-c3ccccc3)n2)cc1 (centres undefined) | - | - | 87 | - | - | -
Cc1nc(NCc2ccco2)[nH]c(=O)c1CCC(C)C | - | - | - | - | - | -
COc1ccc(NC(=S)NCC2CCCO2)c(OC)c1 (centres undefined) | . | . | . | . | . | -
CN1CCN(CCCNC(=O)c2cc3c(-c4ccc(Cl)cc4)nn(C)c3s2)CC1 | 4.5 | 1.9 | - | - | 14 | -
CN1CC(=O)NC1=NC(=O)c1ccc(Cl)c(S(=O)(=O)N2CCCCCC2)c1 | 12 | - | - | - | - | -
COCCn1c(C)cc(C(=O)CSc2ncn[nH]2)c1C | - | - | - | - | - | -
COc1ccc(-c2nnc(SCC(=O)N3CCCc4ccccc43)o2)cc1OC | 37 | - | - | - | - | -
COc1cc(NC(=O)CN2CCN(S(=O)(=O)c3ccc(C(C)C)cc3)CC2)cc(OC)c1 | . | . | - | - | . | -
CCOC(=O)CSC1=C(C#N)C(=O)NC(c2ccc(OC)c(OC)c2)S1 (centres undefined) | 6.6 | - | - | . | - | -
CCOc1cccc(-c2nnc3sc(-c4ccc(C)cc4)nn23)c1 | 18.7 | - | - | . | - | .
O=C(NCc1ccc(F)cc1)c1cc(-c2cccs2)on1 | - | - | - | - | - | -
CCc1nnc(NC(=O)CSc2nc(C3CCCCC3)nc3ccccc23)s1 | . | . | . | . | . | -
SMILES | H69AR growth 86K | HUVEC inhibit | tolC growth inh | Jurkat tox 60K | Lung fibro prol | E coli WT exp
COc1cccc(C(=O)Nc2ccc(F)c(F)c2F)c1 | - | - | . | . | - | -
CCC(=O)N1CCN(c2cc3c(cc2F)c(=O)c(C(=O)O)cn3CC)CC1 | - | - | 100.0 | - | - | .
Cn1c(SCC(=O)c2cc3ccccc3o2)nnc1-c1ccccc1 | - | - | - | - | - | -
CCOc1ccc(OCCSc2nnnn2C2CCCCC2)cc1 | - | - | 65.4 | - | - | -
Cc1ccc(NC(=O)c2ccccc2O)cc1 | - | - | 92 | - | - | -
COC(=O)c1sccc1NC(=O)CSc1ccccc1NS(=O)(=O)c1ccc(Cl)cc1 | . | . | . | . | . | -
Cc1cccc(CCNC(=O)C2CCCN(S(=O)(=O)c3cnc[nH]3)C2)c1 (centres undefined) | - | - | - | - | - | -
Cc1nc2nc(SCC(=O)NCc3ccco3)nn2c(C)c1Cc1c(F)cccc1Cl | 34.9 | - | - | . | - | -
COc1cc(NC(=O)Cc2ccccc2)ccc1NC(=O)c1ccco1 | - | - | - | - | - | -
CCNc1ccc(Br)cc(C(=O)/C=C/c2ccccc2Cl)c1=O | 2.0 | 7.6 | . | . | 40.4 | .
COc1cc(OC)cc(-n2nnnc2SCC(=O)Nc2ccc(C(C)=O)cc2)c1 | . | . | . | . | . | -

High-throughput results: PubChem, several laboratories
